# Source: ChEMBL document CHEMBL1142666, “Novel [2',5'-bis-O-(tert-butyldimethylsilyl)-beta-D-ribofuranosyl]- 3'-spiro-5''-(4''-amino-1'',2''-oxathiole-2'',2" -dioxide) derivatives with anti-HIV-1 and anti-human-cytomegalovirus activity” (J Med Chem, 2005)
# System: MT4
# Test: Cytostatic concentration required to inhibit MT-4 cell proliferation
# Format: functional
# Settings: Homo sapiens
# Outline: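 Mock-infected MT-4 cells (3 × 10^5/mL) incubated with compound dilutions for 5 days. Viable cells counted by trypan blue exclusion. CC50 = concentration reducing viable MT-4 cell number by 50%.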
row,Compound,CC50
1,Cc1cn([C@@H]2O[C@H](CO[Si](C)(C)C(C)(C)C)[C@@]3(OS(=O)(=O)C=C3NCC(N)=O)[C@H]2O[Si](C)(C)C(C)(C)C)c(=O)n(C)c1=O,14.9 µM
2,Cc1cn([C@@H]2O[C@H](CO[Si](C)(C)C(C)(C)C)[C@@]3(OS(=O)(=O)C=C3NC(=O)C(=O)O)[C@H]2O[Si](C)(C)C(C)(C)C)c(=O)n(C)c1=O,31.1 µM
3,COC(=O)CCNC1=CS(=O)(=O)O[C@@]12[C@@H](CO[Si](C)(C)C(C)(C)C)O[C@@H](n1cc(C)c(=O)n(C)c1=O)[C@@H]2O[Si](C)(C)C(C)(C)C,> 250 µM
4,Cc1cn([C@@H]2O[C@H](CO[Si](C)(C)C(C)(C)C)[C@@]3(OS(=O)(=O)C=C3NC(=O)C(=O)N3CCC3)[C@H]2O[Si](C)(C)C(C)(C)C)c(=O)n(C)c1=O,17.4 µM

# System: CCRF-CEM
# Test: Effective concentration required to inhibit HIV-2 ROD in CEM cell culture
# Format: functional, cell-based
# Settings: Homo sapiens
# Outline: (§1)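 CEM cells (4 × 10^5/mL) infected at ~100 CCID50/mL and mixed with compound dilutions. Giant cell formation scored microscopically at day 4. EC50 = concentration inhibiting virus-induced cytopathicity by 50%.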
row,Compound,EC50
1,Cc1cn([C@@H]2O[C@H](CO[Si](C)(C)C(C)(C)C)[C@@]3(OS(=O)(=O)C=C3NCC(N)=O)[C@H]2O[Si](C)(C)C(C)(C)C)c(=O)n(C)c1=O,> 2 µM
2,Cc1cn([C@@H]2O[C@H](CO[Si](C)(C)C(C)(C)C)[C@@]3(OS(=O)(=O)C=C3NC(=O)C(=O)O)[C@H]2O[Si](C)(C)C(C)(C)C)c(=O)n(C)c1=O,> 50 µM
3,COC(=O)CCNC1=CS(=O)(=O)O[C@@]12[C@@H](CO[Si](C)(C)C(C)(C)C)O[C@@H](n1cc(C)c(=O)n(C)c1=O)[C@@H]2O[Si](C)(C)C(C)(C)C,> 250 µM
4,Cc1cn([C@@H]2O[C@H](CO[Si](C)(C)C(C)(C)C)[C@@]3(OS(=O)(=O)C=C3NC(=O)C(=O)N3CCC3)[C@H]2O[Si](C)(C)C(C)(C)C)c(=O)n(C)c1=O,> 10 µM

# System: HEL
# Test: Minimal cytotoxic concentration required to cause microscopically visible alteration of cell morphology in HEL Cells
# Format: functional
# Settings: Homo sapiens
# Outline: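 Uninfected HEL cells exposed to compound. Minimum cytotoxic concentration is the lowest level giving a microscopically detectable change in cell morphology.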
row,Compound,MCC
1,Cc1cn([C@@H]2O[C@H](CO[Si](C)(C)C(C)(C)C)[C@@]3(OS(=O)(=O)C=C3NCC(N)=O)[C@H]2O[Si](C)(C)C(C)(C)C)c(=O)n(C)c1=O,16 µM
2,Cc1cn([C@@H]2O[C@H](CO[Si](C)(C)C(C)(C)C)[C@@]3(OS(=O)(=O)C=C3NC(=O)C(=O)O)[C@H]2O[Si](C)(C)C(C)(C)C)c(=O)n(C)c1=O,400 µM
3,COC(=O)CCNC1=CS(=O)(=O)O[C@@]12[C@@H](CO[Si](C)(C)C(C)(C)C)O[C@@H](n1cc(C)c(=O)n(C)c1=O)[C@@H]2O[Si](C)(C)C(C)(C)C,≥ 400 µM
4,Cc1cn([C@@H]2O[C@H](CO[Si](C)(C)C(C)(C)C)[C@@]3(OS(=O)(=O)C=C3NC(=O)C(=O)N3CCC3)[C@H]2O[Si](C)(C)C(C)(C)C)c(=O)n(C)c1=O,65 µM

# System: CCRF-CEM
# Test: Effective concentration required to inhibit HIV-1 IIIB in CEM cell culture
# Format: functional, cell-based
# Settings: Homo sapiens
# Outline: as §1
row,Compound,EC50
1,Cc1cn([C@@H]2O[C@H](CO[Si](C)(C)C(C)(C)C)[C@@]3(OS(=O)(=O)C=C3NCC(N)=O)[C@H]2O[Si](C)(C)C(C)(C)C)c(=O)n(C)c1=O,> 2 µM
2,Cc1cn([C@@H]2O[C@H](CO[Si](C)(C)C(C)(C)C)[C@@]3(OS(=O)(=O)C=C3NC(=O)C(=O)O)[C@H]2O[Si](C)(C)C(C)(C)C)c(=O)n(C)c1=O,0.23 µM
3,COC(=O)CCNC1=CS(=O)(=O)O[C@@]12[C@@H](CO[Si](C)(C)C(C)(C)C)O[C@@H](n1cc(C)c(=O)n(C)c1=O)[C@@H]2O[Si](C)(C)C(C)(C)C,> 250 µM
4,Cc1cn([C@@H]2O[C@H](CO[Si](C)(C)C(C)(C)C)[C@@]3(OS(=O)(=O)C=C3NC(=O)C(=O)N3CCC3)[C@H]2O[Si](C)(C)C(C)(C)C)c(=O)n(C)c1=O,0.7 µM

# System: HEL
# Test: Cytostatic concentration required to inhibit HEL cell proliferation
# Format: functional
# Settings: Homo sapiens
# Outline: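 HEL fibroblasts seeded at 5 × 10^3 cells/well and grown 24 h, then given compound in duplicate. After 3 days at 37 °C in 5% CO2, cell number read on a Coulter counter. CC50 = concentration reducing cell growth by 50%.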
row,Compound,CC50
1,Cc1cn([C@@H]2O[C@H](CO[Si](C)(C)C(C)(C)C)[C@@]3(OS(=O)(=O)C=C3NCC(N)=O)[C@H]2O[Si](C)(C)C(C)(C)C)c(=O)n(C)c1=O,13.5 µM
2,Cc1cn([C@@H]2O[C@H](CO[Si](C)(C)C(C)(C)C)[C@@]3(OS(=O)(=O)C=C3NC(=O)C(=O)O)[C@H]2O[Si](C)(C)C(C)(C)C)c(=O)n(C)c1=O,146 µM
3,COC(=O)CCNC1=CS(=O)(=O)O[C@@]12[C@@H](CO[Si](C)(C)C(C)(C)C)O[C@@H](n1cc(C)c(=O)n(C)c1=O)[C@@H]2O[Si](C)(C)C(C)(C)C,94 µM
4,Cc1cn([C@@H]2O[C@H](CO[Si](C)(C)C(C)(C)C)[C@@]3(OS(=O)(=O)C=C3NC(=O)C(=O)N3CCC3)[C@H]2O[Si](C)(C)C(C)(C)C)c(=O)n(C)c1=O,84.4 µM

# System: CCRF-CEM
# Test: Cytostatic concentration required to inhibit CEM cell proliferation
# Format: functional
# Settings: Homo sapiens
# Outline: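 CEM cells, mock-infected, grown with serial compound dilutions for 4 days. CC50 taken as the concentration that inhibits CEM cell proliferation by 50%.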
row,Compound,CC50
1,Cc1cn([C@@H]2O[C@H](CO[Si](C)(C)C(C)(C)C)[C@@]3(OS(=O)(=O)C=C3NCC(N)=O)[C@H]2O[Si](C)(C)C(C)(C)C)c(=O)n(C)c1=O,14.6 µM
2,Cc1cn([C@@H]2O[C@H](CO[Si](C)(C)C(C)(C)C)[C@@]3(OS(=O)(=O)C=C3NC(=O)C(=O)O)[C@H]2O[Si](C)(C)C(C)(C)C)c(=O)n(C)c1=O,72.6 µM
3,COC(=O)CCNC1=CS(=O)(=O)O[C@@]12[C@@H](CO[Si](C)(C)C(C)(C)C)O[C@@H](n1cc(C)c(=O)n(C)c1=O)[C@@H]2O[Si](C)(C)C(C)(C)C,> 250 µM
4,Cc1cn([C@@H]2O[C@H](CO[Si](C)(C)C(C)(C)C)[C@@]3(OS(=O)(=O)C=C3NC(=O)C(=O)N3CCC3)[C@H]2O[Si](C)(C)C(C)(C)C)c(=O)n(C)c1=O,21.6 µM

# System: MT4
# Test: Effective concentration required to inhibit HIV-1 IIIB in MT-4 cell culture
# Format: functional, cell-based
# Settings: Homo sapiens
# Outline: (§2)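 MT-4 cells (3 × 10^5/mL) infected at ~100 CCID50/mL and mixed with compound dilutions. Cytopathicity read by trypan blue exclusion at day 5. EC50 = concentration giving 50% protection against virus-induced loss of viability.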
row,Compound,EC50
1,Cc1cn([C@@H]2O[C@H](CO[Si](C)(C)C(C)(C)C)[C@@]3(OS(=O)(=O)C=C3NCC(N)=O)[C@H]2O[Si](C)(C)C(C)(C)C)c(=O)n(C)c1=O,> 10 µM
2,Cc1cn([C@@H]2O[C@H](CO[Si](C)(C)C(C)(C)C)[C@@]3(OS(=O)(=O)C=C3NC(=O)C(=O)O)[C@H]2O[Si](C)(C)C(C)(C)C)c(=O)n(C)c1=O,1.3 µM
3,COC(=O)CCNC1=CS(=O)(=O)O[C@@]12[C@@H](CO[Si](C)(C)C(C)(C)C)O[C@@H](n1cc(C)c(=O)n(C)c1=O)[C@@H]2O[Si](C)(C)C(C)(C)C,> 250 µM
4,Cc1cn([C@@H]2O[C@H](CO[Si](C)(C)C(C)(C)C)[C@@]3(OS(=O)(=O)C=C3NC(=O)C(=O)N3CCC3)[C@H]2O[Si](C)(C)C(C)(C)C)c(=O)n(C)c1=O,0.8 µM

# System: MT4
# Test: Effective concentration required to inhibit HIV-2 ROD in MT-4 cell culture
# Format: functional, cell-based
# Settings: Homo sapiens
# Outline: as §2
row,Compound,EC50
1,Cc1cn([C@@H]2O[C@H](CO[Si](C)(C)C(C)(C)C)[C@@]3(OS(=O)(=O)C=C3NCC(N)=O)[C@H]2O[Si](C)(C)C(C)(C)C)c(=O)n(C)c1=O,> 10 µM
2,Cc1cn([C@@H]2O[C@H](CO[Si](C)(C)C(C)(C)C)[C@@]3(OS(=O)(=O)C=C3NC(=O)C(=O)O)[C@H]2O[Si](C)(C)C(C)(C)C)c(=O)n(C)c1=O,> 10 µM
3,COC(=O)CCNC1=CS(=O)(=O)O[C@@]12[C@@H](CO[Si](C)(C)C(C)(C)C)O[C@@H](n1cc(C)c(=O)n(C)c1=O)[C@@H]2O[Si](C)(C)C(C)(C)C,> 250 µM
4,Cc1cn([C@@H]2O[C@H](CO[Si](C)(C)C(C)(C)C)[C@@]3(OS(=O)(=O)C=C3NC(=O)C(=O)N3CCC3)[C@H]2O[Si](C)(C)C(C)(C)C)c(=O)n(C)c1=O,> 50 µM

# System: HEL
# Test: Effective concentration required to inhibit HCMV Davis in HEL Cells
# Format: functional, cell-based
# Settings: Homo sapiens
# Outline: (§3)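 Confluent HEL cells infected with HCMV at 100 PFU/well. After 1-2 h, residual virus removed and MEM with 2% inactivated FCS added, with compound in duplicate at 5-fold dilution steps. After 7 days at 37 °C in 5% CO2, cells fixed with ethanol and Giemsa-stained; plaques or CPE scored microscopically. IC50 interpolated graphically; mean of two independent experiments.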
row,Compound,EC50
1,Cc1cn([C@@H]2O[C@H](CO[Si](C)(C)C(C)(C)C)[C@@]3(OS(=O)(=O)C=C3NCC(N)=O)[C@H]2O[Si](C)(C)C(C)(C)C)c(=O)n(C)c1=O,> 3.2 µM
2,Cc1cn([C@@H]2O[C@H](CO[Si](C)(C)C(C)(C)C)[C@@]3(OS(=O)(=O)C=C3NC(=O)C(=O)O)[C@H]2O[Si](C)(C)C(C)(C)C)c(=O)n(C)c1=O,36 µM
3,COC(=O)CCNC1=CS(=O)(=O)O[C@@]12[C@@H](CO[Si](C)(C)C(C)(C)C)O[C@@H](n1cc(C)c(=O)n(C)c1=O)[C@@H]2O[Si](C)(C)C(C)(C)C,> 400 µM
4,Cc1cn([C@@H]2O[C@H](CO[Si](C)(C)C(C)(C)C)[C@@]3(OS(=O)(=O)C=C3NC(=O)C(=O)N3CCC3)[C@H]2O[Si](C)(C)C(C)(C)C)c(=O)n(C)c1=O,10 µM

# System: HEL
# Test: Effective concentration required to inhibit HCMV AD-169 in HEL Cells
# Format: functional, cell-based
# Settings: Homo sapiens
# Outline: as §3
row,Compound,EC50
1,Cc1cn([C@@H]2O[C@H](CO[Si](C)(C)C(C)(C)C)[C@@]3(OS(=O)(=O)C=C3NCC(N)=O)[C@H]2O[Si](C)(C)C(C)(C)C)c(=O)n(C)c1=O,> 3.2 µM
2,Cc1cn([C@@H]2O[C@H](CO[Si](C)(C)C(C)(C)C)[C@@]3(OS(=O)(=O)C=C3NC(=O)C(=O)O)[C@H]2O[Si](C)(C)C(C)(C)C)c(=O)n(C)c1=O,> 80 µM
3,COC(=O)CCNC1=CS(=O)(=O)O[C@@]12[C@@H](CO[Si](C)(C)C(C)(C)C)O[C@@H](n1cc(C)c(=O)n(C)c1=O)[C@@H]2O[Si](C)(C)C(C)(C)C,> 400 µM
4,Cc1cn([C@@H]2O[C@H](CO[Si](C)(C)C(C)(C)C)[C@@]3(OS(=O)(=O)C=C3NC(=O)C(=O)N3CCC3)[C@H]2O[Si](C)(C)C(C)(C)C)c(=O)n(C)c1=O,10 µM
